# In publication PMC4159095 (Journal of medicinal chemistry, 2013):
# Key:
# [1] = molecular target: T1, SHP2 PTP domain (GST-SHP2 PTP) (Homo sapiens, UniProt Q06124); type: biochemical; conditions: phospho-EGFR peptide substrate
# T1 sequence (Q06124 247-517 limits assumed): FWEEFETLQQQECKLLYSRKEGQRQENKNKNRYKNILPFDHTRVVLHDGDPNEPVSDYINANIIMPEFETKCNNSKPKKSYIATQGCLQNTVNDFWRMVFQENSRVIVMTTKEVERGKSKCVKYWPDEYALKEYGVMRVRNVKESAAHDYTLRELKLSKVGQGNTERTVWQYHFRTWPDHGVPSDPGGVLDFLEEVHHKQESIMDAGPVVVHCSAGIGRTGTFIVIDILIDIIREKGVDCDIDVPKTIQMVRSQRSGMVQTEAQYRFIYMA
# Outline: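 In-house purified GST-SHP2 PTP domain (0.5 μg) was preincubated with test compound at various concentrations for 30 min at room temperature. Buffer: 25 mM Tris-HCl pH 7.4, 50 mM NaCl, 5 mM DTT, 2.5 mM EDTA. EGFR pTyr peptide (DADEpYLIPQQG) was added to 0.2 mM final, then 30°C for 30 min. Released phosphate was detected with Malachite Green, reading OD620 after 10 min.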
# SHP1 = test: In vitro phosphatase activity assay, phospho-EGFR peptide substrate; type: biochemical
# GST-SHP2 PTP = test: Enzymatic kinetic analyses; type: biochemical; conditions: Cryptotanshinone 25 μM
# SHP2 = test: Reversibility test by extensive washing of the enzyme-inhibitor complex; type: biochemical
# SHP2 PTP domain = test: Fluorescence titration; type: binding; conditions: increasing compound concentrations
# Outline: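 Intrinsic tryptophan fluorescence of the GST-fused SHP2 PTP domain (purified), diluted in 20 mM Tris-HCl pH 7.5. Protein level is held constant while test compound is raised stepwise. Spectra are recorded on a luminescence spectrometer, and fluorescence is plotted against log compound concentration (M). The experiment was repeated twice; data are mean±S.E.M. of triplicates.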
# [2] = test system: IL-3-induced activation of Erk, Akt, Jak2, and Stat5; test: IL-3 signaling in Ba/F3 cells, immunoblotting; type: cell-based
# Outline: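 Ba/F3 cells were starved overnight in serum- and cytokine-free RPMI 1640, pretreated for 3 h with test compound (20 μM for the time course, graded concentrations for dose response), then stimulated with IL-3 (1.0 ng/mL) for set times or 10 min. RIPA lysates (50 μg protein) were run on 10% SDS-PAGE and immunoblotted for p-Erk, p-Akt, p-Jak2 and p-Stat5 with ECL detection. Blots were reprobed for total proteins; three repeats.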
# Hela cells = test: HeLa cell growth after control or SHP2 siRNA; type: cell-based; conditions: 24 hours treatment
# Outline: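 HeLa cells were transfected with control or SHP2 siRNA (400 pmoles/8.0×10^5 cells). After 48 h they were exposed to test compound at graded concentrations or DMSO, and cell numbers were determined 24 h later. Treated knockdown and control cells were each normalized to their untreated counterparts. Knockdown was confirmed by anti-SHP2 immunoblot with β-actin as loading control. Triplicates; three experiments.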
# [3] = test system: WT mouse embryonic fibroblasts; test: MEF cell growth; type: cell-based; conditions: Cryptotanshinone 20 μM
# [4] = test system: PTPN11E76K/+ mouse embryonic fibroblasts; test: MEF cell growth; type: cell-based; conditions: Cryptotanshinone 20 μM
# [5] = test system: myeloid progenitors from PTPN11E76K/+ mice; test: Colony-forming unit assay, GM-CSF; type: cell-based, mouse; conditions: GM-CSF 1.0 ng/mL, 7 days
# Outline: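 Bone marrow from PTPN11E76K/+/Mx1-Cre+ and PTPN11+/+/Mx1-Cre+ mice was plated at 5×10^4 cells/mL in 0.9% methylcellulose IMDM with 30% FBS, glutamine, β-mercaptoethanol and GM-CSF (1.0 ng/mL), with test compound at varying doses or DMSO. CFU-GM and CFU-M colonies were counted after 7 days at 37°C in 5% CO2 and normalized to colonies from DMSO-treated WT cells. Triplicates, two independent experiments.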
# [6] = test system: myeloid blasts from JMML patients with the PTPN11E76K/+ mutation; test: Colony-forming unit assay, GM-CSF; type: cell-based, human; conditions: GM-CSF 1.0 ng/mL, 14 days
# Outline: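 Bone marrow cells or splenocytes from JMML patients carrying PTPN11E76K/+ were plated at 5×10^4 cells/mL in 0.9% methylcellulose IMDM with 30% FBS, glutamine (10^-4 M), β-mercaptoethanol (3.3×10^-5 M) and GM-CSF (1.0 ng/mL), plus test compound at varying doses or matching DMSO. After 14 days at 37°C in 5% CO2, CFU-GM and CFU-M colonies were counted and normalized to DMSO-treated cells. Three patient samples were run in triplicate.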
# [7] = test system: JMML cells (PTPN11E76K/+); test: Total cell number in GM-CSF-containing medium; type: cell-based, human
# [8] = test system: U937 human lymphoma cells (PTPN11 G60R); test: Cell proliferation assay; type: cell-based; conditions: 48 hours
# [9] = test system: H661 human lung cancer cells (PTPN11 N58S); test: Cell proliferation assay; type: cell-based; conditions: 48 hours
# U937 cells = test: Apoptosis, Annexin V staining, FACS; type: cell-based, human; conditions: 24 hours
# H661 cells = test: Cell cycle analysis; type: cell-based, human
compound,measurement,setting,value
Cc1cccc2c3c(ccc12)C1=C(C(=O)C3=O)[C@@H](C)CO1 [Dihydrotanshinone],"SHP2 IC50, fold lower than that of Cryptotanshinone",[1],5.71 fold
same,selectivity between SHP2 and SHP1,SHP1,no selectivity between SHP2 and SHP1
C[C@H]1COC2=C1C(=O)C(=O)c1c2ccc2c1CCCC2(C)C [Cryptotanshinone],change of Vmax by inhibitor,GST-SHP2 PTP,decreased
same,type of inhibition,GST-SHP2 PTP,mixed-type inhibitor
same,reversibility of SHP2 inhibition,SHP2,irreversible inhibitor
same,quenching of SHP2 fluorescence,SHP2 PTP domain,strong quenching of SHP2 fluorescence in a dose-dependent manner
same,tyrosine-phosphorylation of Gab2 and Gab2-SHP2 interaction,[2],markedly decreased
same,"IL-3-induced activation of Erk, Akt, Jak2, and Stat5 (phosphorylation levels)","[2]; 3 hours pretreatment, IL-3 1.0 ng/mL",greatly suppressed
same,proliferation of control siRNA cells,Hela cells,decreased
same,sensitivity of SHP2-depleted cells,Hela cells; SHP2 siRNA,much less sensitive
same,cell growth of WT MEFs,[3],decreased cell growth
same,cell growth of PTPN11E76K/+ MEFs,[4],decreased cell growth
same,sensitivity of PTPN11E76K/+ MEFs relative to WT,[4],more sensitive
same,colony-forming capabilities of mutant SHP2-expressing progenitors,[5],significantly reduced
same,colony formation of JMML myeloid blasts,[6],exquisitely sensitive
same,total cell number of JMML cells,[7],greatly decreased
same,cell proliferation of U937 cells,[8],decreased cell proliferation in a dose-dependent manner
same,cell proliferation of H661 cells,[9],decreased cell proliferation in a dose-dependent manner
same,apoptosis in U937 cells,U937 cells,robust induction of apoptosis
same,cell cycle effect in H661 cells,H661 cells,G1-S arrest
Cc1coc2c1C(=O)C(=O)c1c-2ccc2c(C)cccc12 [Tanshinone I],"SHP2 IC50, fold lower than that of Cryptotanshinone",[1],8.75 fold
same,selectivity between SHP2 and SHP1,SHP1,no selectivity between SHP2 and SHP1
Cc1coc2c1C(=O)C(=O)c1c-2ccc2c1CCCC2(C)C [Tanshinone IIA],"SHP2 IC50, fold lower than that of Cryptotanshinone",[1],8.69 fold
same,selectivity between SHP2 and SHP1,SHP1,no selectivity between SHP2 and SHP1
